UBC13 inh: blocks human UBC13 polyubiquitin chain formation; TR-FRET; inhibition, % at 20 µM; 330,000 compounds, 0.47% hits; AID 485273; in the data active = inhibition above about 45%, passing the limit was not always enough; inconclusive = no clear call, values can overlap the other calls
ALR H2O2 inh: blocks human ALR sulfhydryl oxidase activity; AID 485317; inhibition, % (concentration not given with the values); purified ALR, DTT oxidation, H2O2 HRP-luminol luminescence; 290,000 compounds, 3.8% hits;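 active = mean replicate inhibition above about 79%, with every replicate also reaching it, limit read from the data; inconclusive = only one of the two criteria met; inactive = mean below limit and not every replicate reaching it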
Target sequence (P55789 whole entry, looked up): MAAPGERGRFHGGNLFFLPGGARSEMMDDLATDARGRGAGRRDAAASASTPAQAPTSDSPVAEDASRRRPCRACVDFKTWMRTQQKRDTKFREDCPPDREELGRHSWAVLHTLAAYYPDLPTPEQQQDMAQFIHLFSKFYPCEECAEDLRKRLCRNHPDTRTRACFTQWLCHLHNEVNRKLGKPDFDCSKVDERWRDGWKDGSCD
SUMO HTRF inh: blocks human SUMOylation mediated by UBC9. P63279. HTRF SUMOylation assay, SAE1/SAE2 + UBC9, in vitro. inhibition, % at 35 µM. 290,000 compounds, 0.36% hits; in the data active = inhibition above about 50%, passing the limit was not always enough; inconclusive = no clear call, values can overlap the other calls
Target sequence (P63279 whole entry, looked up): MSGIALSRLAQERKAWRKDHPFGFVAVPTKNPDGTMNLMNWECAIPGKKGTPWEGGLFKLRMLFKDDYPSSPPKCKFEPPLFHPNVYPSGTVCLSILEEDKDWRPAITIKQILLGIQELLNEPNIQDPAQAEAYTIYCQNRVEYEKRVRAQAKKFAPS
PREPL inhibitor: inhibits the human prolyl oligopeptidase-like enzyme | Q4J6C6 | recombinant PREPL, fluorescence polarization activity-based probe | inhibition, % at 5.96 µM | 320,000 compounds, 0.68% hits | AID 2751;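 note: 0% = enzyme with DMSO and 100% = wells lacking enzyme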
Rin1 Abl inh: blocks binding of human Rin1 to Abl; P00519+Q13671; TR-FRET Rin1/Abl binding, biochemical; inhibition, % at 7.35 µM; 360,000 compounds, 0.4% hits; AID 588664; in the data active = inhibition above about 5%, passing the limit was not always enough
RBBP9 inh: human RBBP9 hydrolase inhibition; recombinant RBBP9, FP-Rh probe fluorescence polarization; O75884; inhibition, % at 7.94 µM; AID 1515; 220,000 compounds, 0.2% hits;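 active = inhibition above the campaign mean of all tested compounds plus 3 SD, cut at about 14% in these data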;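 note: plate controls were DMSO wells with RBBP9 for no effect and wells lacking RBBP9 protein for full effect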
Target sequence (O75884 whole entry, looked up): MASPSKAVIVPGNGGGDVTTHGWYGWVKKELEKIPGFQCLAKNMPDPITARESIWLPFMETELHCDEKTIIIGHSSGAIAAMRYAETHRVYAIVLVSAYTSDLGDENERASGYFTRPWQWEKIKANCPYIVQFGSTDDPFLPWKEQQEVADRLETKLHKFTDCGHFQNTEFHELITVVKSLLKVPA
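System: RBBP9 protein | Quantity: 2.5 µM RBBP9 dispensing solution, before mixing | Reagent: FP-Rh probe, 375 nM dispensing solution | Timing: Enzyme-compound preincubation 30 min, then probe labeling 45 min, 25 °C | Measured by: Fluorescence polarization | Read-out: % inhibition | Replication: One well per compound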
PREPL confirm: human PREPL inhibition, confirmation. shares compounds with PREPL inhibitor. recombinant PREPL, fluorescence polarization activity probe. inhibition, % at 5.96 µM. 2,000 compounds, 67% hits;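 note: 0% = protein with DMSO and 100% = wells lacking protein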
Numbers without * were called inactive. In the library only some 4.3% were active in any assay of this set; here they are far more common. Cut-off read from the data, not from the text of the source, unless noted: active = inhibition above about 43%; inactive = the rest.

What do the screens show for `CCC(CO)Oc1cc(NC(=O)Cc2ccccc2)c2ncn(C(C)C)c2c1` (centres undefined)?
UBC13 inh: 8; ALR H2O2 inh: -14; PREPL inhibitor: 9; Rin1 Abl inh: 1

What do the screens show for `N#CCCN(CCC#N)C(=O)C1c2ccccc2Oc2ccccc21`?
UBC13 inh: 1; ALR H2O2 inh: -2; SUMO HTRF inh: 4; PREPL inhibitor: 82*; Rin1 Abl inh: 3; PREPL confirm: 5

How did Cc1ccc(C2(C)NC(=O)N(CC(=O)N(c3ccccc3)C3CCS(=O)(=O)C3)C2=O)cc1 (centres undefined) do in these assays?
UBC13 inh: 5; ALR H2O2 inh: -6; PREPL inhibitor: 51*; Rin1 Abl inh: 0; PREPL confirm: 42

How did COc1cc2c(C#N)c(N3CCc4ccccc4C3)nc(N)c2c(N)n1 do in these assays?
UBC13 inh: -4; SUMO HTRF inh: 48; PREPL inhibitor: 49*; Rin1 Abl inh: 4; RBBP9 inh: -5; PREPL confirm: 54*

What do the screens show for `CC(C)(O)CC[C@@H](O)[C@](C)(O)C1CC[C@@]2(O)C3=CC(=O)[C@]4(O)C[C@@H](O)[C@@H](O)C[C@]4(C)C3CC[C@]12C` (some centres undefined)?
UBC13 inh: 4; ALR H2O2 inh: -5; PREPL inhibitor: 24; Rin1 Abl inh: 2

What do the screens show for `CCN1CCN(c2cc(N3CCN(C(=O)c4ccco4)CC3)c3c4c(onc24)-c2ccccc2C3=O)CC1`?
UBC13 inh: -152; ALR H2O2 inh: -11; SUMO HTRF inh: -27; PREPL inhibitor: 70*; Rin1 Abl inh: -11; PREPL confirm: 68*

How did COC(=O)c1ccccc1NC1=C/C(=N\S(=O)(=O)c2cccs2)c2ccccc2C1=O do in these assays?
UBC13 inh: -66; ALR H2O2 inh: -22; SUMO HTRF inh: 58; PREPL inhibitor: 24; Rin1 Abl inh: -4; RBBP9 inh: 7

What do the screens show for `FCCCOc1ccc(-c2nccc(-c3ccc(F)cc3)n2)cc1`?
UBC13 inh: 2; ALR H2O2 inh: -12; SUMO HTRF inh: -11; PREPL inhibitor: -13; Rin1 Abl inh: -2; RBBP9 inh: -6

What do the screens show for `CCC(=O)N1CCN(c2ccc(NC(=O)COc3ccc(CC)cc3)cc2)CC1`?
UBC13 inh: -3; ALR H2O2 inh: 7; SUMO HTRF inh: 5; PREPL inhibitor: 45*; Rin1 Abl inh: 1; PREPL confirm: 48*

Results for Clc1ccc(C2=C3CCCCn4c(-c5ccccc5)c[n+](c43)C2)cc1 ?
UBC13 inh: 14; SUMO HTRF inh: 33; PREPL inhibitor: 50*; Rin1 Abl inh: 0; RBBP9 inh: -6; PREPL confirm: 27

How did O=C(CCCC(=O)c1ccccc1)Nc1ccc(F)cc1 do in these assays?
UBC13 inh: 4; ALR H2O2 inh: 8; SUMO HTRF inh: -2; PREPL inhibitor: -15; Rin1 Abl inh: 3

Results for Nc1nc(SCC(=O)c2ccc(Br)s2)n[nH]1 ?
UBC13 inh: -11; ALR H2O2 inh: 13; SUMO HTRF inh: 5; PREPL inhibitor: 52*; Rin1 Abl inh: 1; RBBP9 inh: 2; PREPL confirm: 29

Results for Cc1ccc(CNC(=O)CS(=O)(=O)Cc2nc(-c3ccccc3F)oc2C)cc1 ?
UBC13 inh: 8; ALR H2O2 inh: -10; SUMO HTRF inh: 17; PREPL inhibitor: -38; Rin1 Abl inh: 2

Results for CC(=O)Nc1c(O)nc(SCC(=O)Nc2nnc(SCc3ccccc3)s2)[nH]c1=O ?
UBC13 inh: -3; ALR H2O2 inh: 74; SUMO HTRF inh: -10; PREPL inhibitor: 19; Rin1 Abl inh: 3; RBBP9 inh: -10

What do the screens show for `CCOc1ccc2oc(C(=O)N(CC)CC(=O)Nc3c(F)cccc3F)c(C)c2c1`?
UBC13 inh: 0; ALR H2O2 inh: -7; PREPL inhibitor: 0; Rin1 Abl inh: 4

What do the screens show for `Cc1ccccc1OCc1nnc(SCC(=O)Nc2ccc(N3CCOCC3)c(Cl)c2)n1C`?
UBC13 inh: 0; ALR H2O2 inh: -1; SUMO HTRF inh: -5; PREPL inhibitor: 51*; Rin1 Abl inh: 0; RBBP9 inh: 0; PREPL confirm: 58*

Results for CCn1c(=O)c(C(=O)Nc2ccc(C)cc2C)c(O)c2ccccc21 ?
UBC13 inh: 15; ALR H2O2 inh: -6; SUMO HTRF inh: 4; PREPL inhibitor: 47*; Rin1 Abl inh: 1; PREPL confirm: 6

Results for N#C/C(=C\c1cccc([N+](=O)[O-])c1)C(=O)NCc1cccnc1 ?
UBC13 inh: 4; SUMO HTRF inh: -3; PREPL inhibitor: -4; Rin1 Abl inh: -5; RBBP9 inh: -8

Results for C#CCOCCOCCOCCNc1nc(N2CCN(C(=O)[C@H](CCC(=O)O)n3cc(C(N)Cc4ccc(O)cc4)nn3)CC2)nc(N2CCN(C(=O)[C@H](Cc3cc4ccccc4[nH]3)n3cc(C(N)CC(C)C)nn3)CC2)n1 (some centres undefined) ?
UBC13 inh: 20; ALR H2O2 inh: -3; SUMO HTRF inh: 6; PREPL inhibitor: 46*; RBBP9 inh: 5; PREPL confirm: 38

What do the screens show for `Cc1ccsc1C(=O)C1CCCN(Cc2cc(F)ccc2-n2cccn2)C1` (centres undefined)?
UBC13 inh: 12; ALR H2O2 inh: -1; SUMO HTRF inh: 2; PREPL inhibitor: -2; Rin1 Abl inh: 3; RBBP9 inh: 0

What do the screens show for `CC1=NCC(C)c2c1[nH]c1ccccc21` (centres undefined)?
UBC13 inh: 5; ALR H2O2 inh: -10; SUMO HTRF inh: 15; PREPL inhibitor: 45*; Rin1 Abl inh: 1; RBBP9 inh: -7; PREPL confirm: 8

What do the screens show for `CN1CCN(c2ccc(NC(=O)COc3cccc4ccccc34)cc2)CC1`?
UBC13 inh: 13; ALR H2O2 inh: -2; SUMO HTRF inh: 3; PREPL inhibitor: 55*; Rin1 Abl inh: 0; PREPL confirm: 57*

What do the screens show for `c1ccc(-c2cn3ccccc3n2)cc1`?
Rin1 Abl inh: 0

What do the screens show for `COc1ccc(OCc2nc3ccccc3[nH]2)cc1`?
UBC13 inh: 1; ALR H2O2 inh: -1; SUMO HTRF inh: -3; PREPL inhibitor: -3; Rin1 Abl inh: -3; RBBP9 inh: 2

Results for O=c1cc(-c2ccccc2)[nH]n1-c1ccccc1 ?
Rin1 Abl inh: 2

What do the screens show for `COc1ccc(Cl)cc1C(=O)NNC1CC(=O)N(Cc2ccc(Cl)cc2)C1=O` (centres undefined)?
UBC13 inh: 5; ALR H2O2 inh: 34; SUMO HTRF inh: 6; PREPL inhibitor: 19; Rin1 Abl inh: 2; RBBP9 inh: -10
